From ChEMBL document CHEMBL1156101, “Discovery and optimization of potent and selective triazolopyridazine series of c-Met inhibitors” (Bioorg Med Chem Lett, 2009)
Blank lines part the entries; values can stand above or below the compound they belong to.

Tests used:
Cytochrome P450 3A4 [1] = target: T1, Cytochrome P450 3A4 (Homo sapiens, UniProt P08684); assay: Inhibition of human CYP3A4; type: ADME
Cytochrome P450 3A4 [2] = target: T1, Cytochrome P450 3A4; assay: Inhibition of human CYP3A4 in human liver microsomes preincubated with NADPH; type: ADME, Microsome
[3] = Intrinsic clearance in rat liver microsomes; type: ADME, Microsome
Outline: (§1)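 Intrinsic clearance was measured in vitro in rat, mouse and human liver microsomes.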

[4] = Intrinsic clearance in mouse liver microsomes; type: ADME, Microsome; outline: as §1
[5] = Intrinsic clearance in human liver microsomes; type: ADME, Microsome; outline: as §1
[6] = Plasma protein binding in rat at 5 ug/ml; type: ADME, cell-free; conditions: read-out: PPB (converted)
Outline: (§2)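 Plasma protein binding was measured by equilibrium dialysis at 5 µg/mL.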

[7] = Plasma protein binding in mouse at 5 ug/ml; type: ADME, cell-free; conditions: read-out: PPB (converted); outline: as §2
[8] = Clearance in Sprague-Dawley rat at 0.25 mg/kg, iv in DMSO vehicle; type: ADME, organism-based; set-up: dose 0.25 mg/kg, route intravenous; conditions: in vivo
Outline: (§3)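 Male Sprague-Dawley rats, n=3. Intravenous dosing at 0.25 mg/kg in DMSO or in 20% hydroxypropyl beta-cyclodextrin in water pH 3.5 w/MSA. Oral dosing at 2 mg/kg in 2% HMPC, 1% Tween in water pH 2.2 w/HCl.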

[9] = Volume of distribution at steady state in Sprague-Dawley rat at 0.25 mg/kg, iv in DMSO vehicle; type: ADME, organism-based; set-up: dose 0.25 mg/kg, route intravenous; conditions: in vivo, read-out: Vdss; outline: as §3
[10] = Half life in Sprague-Dawley rat at 0.25 mg/kg, iv in DMSO vehicle; type: ADME, organism-based; set-up: dose 0.25 mg/kg, route intravenous; conditions: in vivo; outline: as §3
[11] = AUC (0 to infinity) in Sprague-Dawley rat at 2 mg/kg, po; type: ADME, organism-based; set-up: time infinity, dose 2 mg/kg, route oral; conditions: plasma; outline: as §3
[12] = Oral bioavailability in Sprague-Dawley rat at 2 mg/kg; type: ADME, organism-based; conditions: in vivo; outline: as §3
[13] = target: Voltage-gated inwardly rectifying potassium channel KCNH2 (Homo sapiens, UniProt Q12809); assay: Inhibition of human ERG
Homo sapiens = species on record: Homo sapiens; assay: Plasma protein binding in human at 5 ug/ml; conditions: read-out: PPB (converted)
[14] = target: Hepatocyte growth factor receptor (Homo sapiens, UniProt P08581); assay: Inhibition of c-Met by HTRF assay
CYP3A4 = CYP3A4 (Homo sapiens, UniProt P08684); assay: Selective ratio of human CYP3A4 IC50 to human CYP3A4 IC50 with pre-incubation; type: ADME; conditions: read-out: Ratio IC50
[15] = AUC (0 to 24 hrs) in mouse at ED50, po; type: ADME, organism-based; set-up: time < 24 hr, route oral; conditions: plasma
Outline: (§4)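 NIH3T3 cells transfected with human TPR-Met, implanted as xenograft in mice. Dosing by oral gavage once daily at 3, 10, 30 and 100 mg/kg for 22 days, starting 24 h after tumor cell implantation. Vehicle: 2% HMPC, 1% Tween in water pH 2.2 w/MSA. Tumor growth and body weight followed; n = 12 per group, mean ± standard error. AUC(0-24) taken at ED50 and ED90.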

[16] = AUC (0 to 24 hrs) in mouse at ED90, po; type: ADME, organism-based; set-up: time < 24 hr, route oral; conditions: plasma; outline: as §4
[17] = Clearance in Sprague-Dawley rat at 0.25 mg/kg, iv in 20% hydroxypropyl beta-cyclodextrin in water pH 3.5 w/MSA vehicle; type: ADME, organism-based; set-up: dose 0.25 mg/kg, route intravenous; conditions: in vivo
Outline: (§5)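 Male Sprague-Dawley rats, n=3, dosed intravenously at 0.25 mg/kg in 20% hydroxypropyl beta-cyclodextrin in water (pH 3.5, adjusted with MSA). In the same study, a separate oral arm used 2 mg/kg in 2% HMPC/1% Tween in water (pH 2.2, HCl) to derive bioavailability.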

[18] = Volume of distribution at steady state in Sprague-Dawley rat at 0.25 mg/kg, iv in 20% hydroxypropyl beta-cyclodextrin in water pH 3.5 w/MSA vehicle; type: ADME, organism-based; set-up: dose 0.25 mg/kg, route intravenous; conditions: in vivo, read-out: Vdss; outline: as §3
[19] = Half life in Sprague-Dawley rat at 0.25 mg/kg, iv in 20% hydroxypropyl beta-cyclodextrin in water pH 3.5 w/MSA vehicle; type: ADME, organism-based; set-up: dose 0.25 mg/kg, route intravenous; conditions: in vivo; outline: as §5
Heart = assay: Cardiotoxicity in rabbit heart assessed as electrocardiographic parameters up to 3 uM; type: toxicity, tissue-based, Oryctolagus cuniculus
Mus musculus [20] = species on record: Mus musculus; assay: Inhibition of HGF-induced c-Met phosphorylation in BALB/c mouse liver after 6 hrs by electrochemiluminescent assay; type: functional
Outline: (§6)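 Mice were given 30 mg/kg by oral gavage in 2% HMPC, 1% Tween in water pH 2.2 w/MSA, then challenged with HGF. HGF-induced c-Met phosphorylation in liver was quantified at several time points. Plasma and liver drug levels were measured alongside. n = 3, mean ± standard deviation.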

Mus musculus [21] = species on record: Mus musculus; assay: Inhibition of HGF-induced c-Met phosphorylation in BALB/c mouse plasma after 6 hrs by electrochemiluminescent assay; type: functional; outline: as §6
Mus musculus [22] = assay: Inhibition of HGF-induced c-Met phosphorylation in BALB/c mouse liver at 30 mg/kg, po after 12 hrs by electrochemiluminescent assay; type: functional; outline: as §6
NIH3T3 = assay: Antitumor activity against TPR-Met expressing NIH/3T3 xenografted in mouse dosed po over 22 days q.d; type: functional; conditions: 528 h; outline: as §4
Mus musculus [23] = assay: Toxicity in mouse xenografted with TPR-Met expressing NIH/3T3 up to 100 mg/kg, po over 22 days q.d; type: organism-based, NIH3T3; set-up: dose 100 mg/kg, route oral; conditions: in vivo, 528 h; outline: as §4

SMILES: COc1cnc2c(NCc3nnc4ccc(-c5cc(F)cc(F)c5)nn34)ccnc2c1
IC50 (Cytochrome P450 3A4 [1]): > 50 µM
IC50 (Cytochrome P450 3A4 [2]): 29 µM
microsomal CLint [3]: 53 µL/min/mg
microsomal CLint [4]: 49 µL/min/mg
microsomal CLint [5]: 47 µL/min/mg
fraction unbound at 5 ug/ml [6]: 0.002
fraction unbound at 5 ug/ml [7]: 0.023
clearance [8]: 0.717 mL/min/kg
Vd [9]: 0.201 L/kg
half-life [10]: 3.84 h
AUC(0-inf) [11]: 31100 ng·h/mL
bioavailability [12]: 62%
Ki [13]: 0.2 µM
fraction unbound at 5 ug/ml (Homo sapiens): 0.008

SMILES: COc1ccc2c(OCc3nnc4ccc(-c5cc(F)cc(F)c5)nn34)ccnc2c1
IC50 (Cytochrome P450 3A4 [1]): > 50 µM
IC50 (Cytochrome P450 3A4 [2]): 8.3 µM

SMILES: COc1ccc2c(NCc3nnc4ccc(-c5ccccc5)nn34)ccnc2c1
IC50 [14]: 1.37 µM
IC50 (Cytochrome P450 3A4 [1]): > 50 µM
IC50 (Cytochrome P450 3A4 [2]): 50 µM
IC50 shift (CYP3A4): > 1

SMILES: COc1cnc2c(NCc3nnc4ccc(-c5ccc(F)c(F)c5)nn34)ccnc2c1
IC50 (Cytochrome P450 3A4 [1]): > 50 µM
IC50 (Cytochrome P450 3A4 [2]): 9.1 µM

SMILES: COc1cnc2c(NCc3nnc4ccc(-c5cc(C)ns5)nn34)ccnc2c1
AUC(0-t) at 24 h [15]: 0.43 µM·h
AUC(0-t) at 24 h [16]: 4.7 µM·h
IC50 (Cytochrome P450 3A4 [1]): > 50 µM
IC50 (Cytochrome P450 3A4 [2]): 26 µM
microsomal CLint [3]: 59 µL/min/mg
microsomal CLint [4]: 60 µL/min/mg
microsomal CLint [5]: 24 µL/min/mg
fraction unbound at 5 ug/ml [6]: 0.007
clearance [17]: 3.08 mL/min/kg
Vd [18]: 0.303 L/kg
half-life [19]: 1.76 h
AUC(0-inf) [11]: 3500 ng·h/mL
bioavailability [12]: 30.5%
Ki [13]: 1.6 µM
Activity (Heart): Non-toxic
EC90 (Mus musculus [20]): 1.8 µM
EC90 (Mus musculus [21]): 0.136 µM
inhibition in vivo at 30 mg/kg (Mus musculus [22]): > 50%
ED50 (NIH3T3): 3.3 mg/kg
ED90 (NIH3T3): 22 mg/kg
Activity (Mus musculus [23]): Non-toxic
fraction unbound at 5 ug/ml (Homo sapiens): 0.025

SMILES: COc1ccc2c(OCc3nnc4ccc(-c5ccc(F)c(F)c5)nn34)ccnc2c1
IC50 (Cytochrome P450 3A4 [1]): > 50 µM
IC50 (Cytochrome P450 3A4 [2]): 6.4 µM

Further lines, with some results ahead:

IC50 [14]: 0.005 µM
IC50 (Cytochrome P450 3A4 [1]): 29 µM
IC50 (Cytochrome P450 3A4 [2]): 2 µM
SMILES: COc1ccc2c(OCc3nnc4ccc(-c5cc(F)c(F)c(F)c5)nn34)ccnc2c1
IC50 shift (CYP3A4): 14

IC50 [14]: > 6.67 µM
IC50 (Cytochrome P450 3A4 [1]): 4.5 µM
IC50 (Cytochrome P450 3A4 [2]): 7 µM
SMILES: COc1ccc2c(SCc3nnc4ccc(-c5ccccc5)nn34)ccnc2c1
IC50 shift (CYP3A4): 0.64

IC50 (Cytochrome P450 3A4 [1]): 18 µM
IC50 (Cytochrome P450 3A4 [2]): 8.9 µM
SMILES: COc1ccc2c(O[C@H](C)c3nnc4ccc(-c5ccccc5)nn34)ccnc2c1

IC50 (Cytochrome P450 3A4 [1]): > 50 µM
IC50 (Cytochrome P450 3A4 [2]): 16 µM
SMILES: COc1cnc2c(NCc3nnc4ccc(-c5cc(F)c(F)c(F)c5)nn34)ccnc2c1

IC50 (Cytochrome P450 3A4 [1]): 14 µM
IC50 (Cytochrome P450 3A4 [2]): 3.9 µM
SMILES: COc1ccc2c(O[C@@H](C)c3nnc4ccc(-c5ccccc5)nn34)ccnc2c1

IC50 (Cytochrome P450 3A4 [1]): 17 µM
IC50 (Cytochrome P450 3A4 [2]): 4.8 µM
SMILES: COc1ccc2c(OCc3nnc4ccc(-c5cc(C)ns5)nn34)ccnc2c1
